MEKK2mut PB1 HTS: signal of MEK5 binding to mutant human MEKK2 PB1 domain; hit rate 0.35% among 290,000; percent response, % at 10 µM; AID 1530; bead flow cytometry, Alexa488-MEK5 binding to MEKK2 mutant; in the data active means percent response above about 24%, passing the limit was not always enough
MEKK3 PB1 HTS: raises or lowers MEK5 binding to the human MEKK3 PB1 domain | bead-based flow cytometry, Alexa488-MEK5 binding to MEKK3; actives lie on both sides; 0 = blocked by unlabeled MEK5, 100 = vehicle | hit rate 1.4% among 290,000 | AID 1529 | binding response (% of control), % at 10 µM;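 active means binding response more than 3 SD above or below the average of its plate-row segment, actives on both sides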;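 further: Alexa488 bead fluorescence after subtracting the streptavidin-only scavenger bead signal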
Target sequence (Q99759 whole entry, looked up, the tested form may be a part): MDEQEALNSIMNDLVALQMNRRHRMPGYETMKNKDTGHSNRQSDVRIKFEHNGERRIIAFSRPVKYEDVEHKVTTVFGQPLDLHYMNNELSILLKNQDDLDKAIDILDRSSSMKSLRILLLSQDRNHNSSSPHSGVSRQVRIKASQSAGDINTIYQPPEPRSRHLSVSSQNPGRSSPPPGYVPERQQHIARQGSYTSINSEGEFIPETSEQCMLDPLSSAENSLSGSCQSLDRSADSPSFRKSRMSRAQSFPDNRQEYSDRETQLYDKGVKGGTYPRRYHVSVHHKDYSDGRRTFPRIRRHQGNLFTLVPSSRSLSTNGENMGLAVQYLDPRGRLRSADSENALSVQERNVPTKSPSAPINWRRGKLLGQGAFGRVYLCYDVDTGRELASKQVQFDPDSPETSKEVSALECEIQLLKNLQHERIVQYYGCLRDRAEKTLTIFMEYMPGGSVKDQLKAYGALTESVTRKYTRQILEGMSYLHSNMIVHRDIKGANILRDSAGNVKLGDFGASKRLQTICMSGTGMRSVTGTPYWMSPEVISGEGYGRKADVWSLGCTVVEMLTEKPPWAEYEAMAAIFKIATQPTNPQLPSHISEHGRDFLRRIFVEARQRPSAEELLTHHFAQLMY
MEKK2 WT-MEK5: raises or lowers MEK5 binding to wildtype human MEKK2 PB1 domain; hit rate 1.1% among 290,000; AID 1531; bead flow cytometry, Alexa488-MEK5 binding to MEKK2 WT; actives lie on both sides; binding response (% of control), % at 10 µM; in the data active means binding response below about 67% or above about 130%
PREPL inh: human PREPL enzyme inhibition; recombinant PREPL, fluorescence polarization activity-based probe; inhibition, % at 5.96 µM; hit rate 0.68% among 320,000; AID 2751; in the data active means inhibition above about 43%
UBC13 polyUb: human UBC13 polyubiquitination inhibition; UBC13 polyubiquitin chain formation, TR-FRET; inhibition, % at 20 µM; P61088; hit rate 0.47% among 330,000; AID 485273; in the data active means inhibition above about 45%, passing the limit was not always enough
Target sequence (P61088 whole entry, looked up): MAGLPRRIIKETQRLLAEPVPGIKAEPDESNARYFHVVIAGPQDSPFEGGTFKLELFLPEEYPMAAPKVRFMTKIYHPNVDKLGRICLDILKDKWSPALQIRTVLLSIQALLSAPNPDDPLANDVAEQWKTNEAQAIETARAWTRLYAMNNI
Apaf1 inhib: human Apaf-1 inhibition | hit rate 0.71% among 330,000 | reconstituted apoptosome caspase-3 activity, DEVD-Rh110 fluorescence | O14727 | inhibition, % at 20 µM; active means inhibition of at least 40% at 20 µM
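Material: reconstituted apoptosome with Apaf-1, cytochrome c, caspase-9, procaspase-3, dATP. Technique: Rh110 fluorescence intensity. Buffer or medium: pH 7.5 Hepes buffer with CHAPS, BSA, DTT. Times: 30 min plus 50 min, RT.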
MEKK2wt confirm: raises or lowers MEK5 binding to wildtype human MEKK2, retest; shares compounds with MEKK3 PB1 HTS; bead flow cytometry, Alexa488-MEK5 binding to MEKK2 WT; actives lie on both sides; binding response (% of control), % at 10 µM; hit rate 2.4% among 5,900; in the data active means binding response below about 16% or above about 210%; inactive means in between
MEKK2mut-MEK5: signal of MEK5 binding to mutant human MEKK2, retest; shares compounds with MEKK3 PB1 HTS; bead flow cytometry, Alexa488-MEK5 binding to MEKK2 mutant; percent response, % at 10 µM; hit rate 2% among 5,900; AID 1893; in the data active means percent response mostly above about 71%, no sharp cut-off; inactive means mostly below about 38%;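 further: higher means compound restores mutant binding toward wildtype level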
MEKK3-MEK5 inh: MEKK3-MEK5 PB1 inhibition, single concentration confirmation | shares compounds with MEKK3 PB1 HTS | bead flow cytometry, Alexa488-MEK5 binding to MEKK3; hits give low values | binding response (% of control), % at 10 µM | hit rate 1.8% among 5,900;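 active means binding response below 72% of control, or above a set upper limit, though filed actives all read lower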
Large screens that a line does not name were inactive (follow-up assays come after a bar, where shown); [ ] = another dose, or the depositor's remark. A selection: hits, their analogues and other compounds. The true share with any hit is near 3.1%.

COCCNC(=O)C1CC(c2ccccc2C(F)(F)F)=NO1 (centres undefined)	none (no result: MEKK2mut PB1 HTS, MEKK3 PB1 HTS, MEKK2 WT-MEK5)
CC(C)(C)C(=O)Cn1nc(Cl)nc1Cl	MEKK3 PB1 HTS 132.0 | MEKK2wt confirm inactive | MEKK2mut-MEK5 inactive | MEKK3-MEK5 inh inactive
CCCCn1c(N)c(N(CCOC)C(=O)C(C)N2C(=O)c3ccccc3C2=O)c(=O)[nH]c1=O (centres undefined)	none (no result: MEKK2mut PB1 HTS, MEKK3 PB1 HTS, MEKK2 WT-MEK5)
O=c1[nH]c(NNC(=S)NCc2ccccc2)nc2c1C1(CCCCC1)Cc1ccccc1-2	none
Cc1nc2ccccc2n1S(=O)(=O)N(C)C	MEKK3 PB1 HTS 141.0 | MEKK2wt confirm inactive | MEKK2mut-MEK5 inactive | MEKK3-MEK5 inh inactive
Brc1ccc(CNc2ccc3ncccc3c2)cc1	none (no result: PREPL inh)
Oc1c(Br)cc(Cl)cc1C=Nc1ccc(N2CCOCC2)cc1	MEKK2 WT-MEK5 54[inhibitor] | MEKK2wt confirm inactive | MEKK2mut-MEK5 inactive | MEKK3-MEK5 inh inactive
CCC(=O)Nc1ccc(N2CCN(C(=O)c3cccs3)CC2)cc1	none
CCc1ccc(C2CC(c3ccco3)=NN2S(C)(=O)=O)cc1 (centres undefined)	MEKK2mut PB1 HTS 55 (no result: MEKK2 WT-MEK5) | MEKK2wt confirm inactive | MEKK2mut-MEK5 inactive | MEKK3-MEK5 inh inactive
CNc1ccc(OC(F)F)cc1C(=O)c1ccccc1	MEKK3 PB1 HTS 1.0[inhibitor], MEKK2 WT-MEK5 -2.0[inhibitor] | MEKK2wt confirm inactive | MEKK2mut-MEK5 inactive | MEKK3-MEK5 inh inactive
C/C(=N/NC(=O)c1sc(NS(=O)(=O)c2ccccc2)nc1C)c1ccc(F)cc1	MEKK3 PB1 HTS 153.0 | MEKK2wt confirm inactive | MEKK2mut-MEK5 inactive | MEKK3-MEK5 inh inactive
Cc1ccc(NCC(=O)N/N=C/c2ccncc2)cc1	MEKK3 PB1 HTS 137.0 | MEKK2wt confirm inactive | MEKK2mut-MEK5 inactive | MEKK3-MEK5 inh inactive
c1ccc(OCCN2CCN(C(c3ccccc3)c3ccccc3)CC2)cc1	none
O=C(Nc1ccc(NC(=O)c2ccncc2)cc1)c1ccncc1	none
Cc1ccc(CS(=O)(=O)CCC(=O)NCc2ccccc2Cl)cc1	none
O=C(Nc1ccc(Cl)c(C(F)(F)F)c1)c1ccncc1	MEKK3 PB1 HTS 2.0[inhibitor], MEKK2 WT-MEK5 5.0[inhibitor] | MEKK2wt confirm inactive | MEKK2mut-MEK5 inactive | MEKK3-MEK5 inh inactive
CC(C)c1c(C(=O)N/N=C/c2ccc3c(c2)OCO3)nnn1-c1nonc1N	none
O=C(COc1cccc(NC(=O)c2ccccc2)c1)c1ccccc1	none
Cc1ccc(-c2nc(C(=O)NCCCN(C)C)cc3c2[nH]c2ccccc23)cc1	MEKK2 WT-MEK5 146.0 | MEKK2wt confirm inactive | MEKK2mut-MEK5 inactive | MEKK3-MEK5 inh inactive
CCCCNC(=O)c1cccc(C(=O)NCCCC)c1	none
C#CCOCCOCCOCCNc1nc(N2CCN(C(=O)CCCCCCCCCCNC(=O)Cn3cc(C[C@@H](C)O)nn3)CC2)nc(N2CCN(C(=O)CCCCCCCCCCNC(=O)[C@H](CO)n3cc(CCCSC)nn3)CC2)n1	none (no result: MEKK2mut PB1 HTS, MEKK3 PB1 HTS, MEKK2 WT-MEK5)
Cc1nc2c3cc(F)ccc3n(Cc3ccccc3F)c2s1	MEKK3 PB1 HTS 140 | MEKK2wt confirm inactive | MEKK2mut-MEK5 inactive | MEKK3-MEK5 inh inactive
CC(=O)c1ccc(NC(=S)NC(C)c2ccc(Cl)cc2Cl)cc1 (centres undefined)	none
CC1CC(C)CN(C(=O)COC(=O)c2cccc([N+](=O)[O-])c2)C1 (centres undefined)	MEKK3 PB1 HTS 48[inhibitor] | MEKK2wt confirm inactive | MEKK2mut-MEK5 inactive | MEKK3-MEK5 inh inactive
O=C(NCc1ccco1)C1CC(c2ccc(Cl)cc2)=NO1 (centres undefined)	none
CC1CN(C(=S)Nc2cccc(Cl)c2Cl)CC(C)O1 (centres undefined)	none
COc1ccc(OCC(O)Cn2c(=N)n(CCN3CCCCC3)c3ccccc32)cc1 (centres undefined)	none
COc1ccc(NC(=O)COC(=O)CNC(=O)c2cc(OC)c(OC)c(OC)c2)cc1	MEKK3 PB1 HTS 145 | MEKK2wt confirm inactive | MEKK2mut-MEK5 inactive | MEKK3-MEK5 inh inactive
CCN(c1ccccc1)C1(O)C(=O)c2ccccc2C1=O	none
CS(=O)(=O)N1N=C(c2ccc(Br)cc2)CC1c1ccc2c(c1)OCO2 (centres undefined)	MEKK2mut PB1 HTS 83, MEKK2 WT-MEK5 14 | MEKK2wt confirm inactive | MEKK2mut-MEK5 inactive | MEKK3-MEK5 inh inactive
CC(C)CCOc1cccc(OCC(=O)O)c1	MEKK3 PB1 HTS 183 (no result: PREPL inh) | MEKK2wt confirm inactive | MEKK2mut-MEK5 inactive | MEKK3-MEK5 inh inactive
Clc1ccc2nc(CN3CCCCC3)cn2c1	none
O=C(CSc1ccc(-c2nc3ccccc3[nH]2)cn1)Nc1ccc(S(=O)(=O)NC2CC2)cc1	MEKK3 PB1 HTS 165 | MEKK2wt confirm inactive | MEKK2mut-MEK5 inactive | MEKK3-MEK5 inh inactive
O=C(CSc1nc(-c2ccccc2)c(-c2ccccc2)[nH]1)NCC1CCCO1 (centres undefined)	MEKK2 WT-MEK5 54[inhibitor] | MEKK2wt confirm inactive | MEKK2mut-MEK5 inactive | MEKK3-MEK5 inh inactive
Cc1cc(F)ccc1S(=O)(=O)Nc1ccccc1C(=O)Nc1ncn[nH]1	none
COc1ccc(N2CCN(CCCNC(=O)Cn3c(=O)c4cccn4c4cccnc43)CC2)cc1	MEKK2 WT-MEK5 138 | MEKK2wt confirm inactive | MEKK2mut-MEK5 inactive | MEKK3-MEK5 inh inactive
COc1ccccc1NC(=O)c1ccc(NC(=O)COC(=O)C2CCCCC2)cc1	MEKK3 PB1 HTS 137 | MEKK2wt confirm inactive | MEKK2mut-MEK5 inactive | MEKK3-MEK5 inh inactive
Cc1ccc(SCCc2cc[n+](CC(=O)c3ccccc3)cc2)cc1	MEKK2 WT-MEK5 143 | MEKK2wt confirm inactive | MEKK2mut-MEK5 inactive | MEKK3-MEK5 inh inactive
O=C1c2ccccc2S(=O)(=O)N1CC(O)Cn1ccc2ccccc21 (centres undefined)	MEKK2mut PB1 HTS 81.0, MEKK2 WT-MEK5 31.0 | MEKK2wt confirm inactive | MEKK2mut-MEK5 inactive | MEKK3-MEK5 inh inactive
COCc1cc(C)nc(SCC(=O)N2CCC(C)CC2)c1C#N	MEKK3 PB1 HTS 6.0[inhibitor], MEKK2 WT-MEK5 8.0[inhibitor] | MEKK2wt confirm inactive | MEKK2mut-MEK5 inactive | MEKK3-MEK5 inh inactive
CCN(CC(=O)Nc1ccc(NC(C)=O)cc1)C(=O)c1n[nH]c(=O)c2ccccc12	MEKK3 PB1 HTS 55.0[inhibitor] | MEKK2wt confirm inactive | MEKK2mut-MEK5 inactive | MEKK3-MEK5 inh inactive
Cc1ccc(S(=O)(=O)NCCC(=O)NNC(=O)c2ccccc2O)cc1C	none (no result: MEKK2mut PB1 HTS, MEKK3 PB1 HTS, MEKK2 WT-MEK5)
Fc1ccccc1-c1csc(=Nc2cccnc2)n1CCCn1ccnc1	MEKK3 PB1 HTS 137.0 | MEKK2wt confirm inactive | MEKK2mut-MEK5 inactive | MEKK3-MEK5 inh inactive
